Assay results reported in ChEMBL document CHEMBL1221179, “An shRNA barcode screen provides insight into cancer cell vulnerability to MDM2 inhibitors” (2006).
Activity calls are given as the source filed them. The calls are words filed in the database; no cut-off is given here.

Experiments:
[1] = test system: MCF7; assay: Induction of cell cycle arrest in human MCF7 cells transfected with p53-targeting iRNA-based shRNA at 4 uM after 14 days by BrdU incorporation assay; assay type: functional
[2] = test system: MCF7; assay: Induction of cell cycle arrest in human MCF7 cells transfected hnRNPK-targeting iRNA-based shRNA at 4 uM after 14 days by BrdU incorporation assay; assay type: functional
[3] = test system: MCF7; assay: Antiproliferative activity against human MCF7 cells at 4 uM after 14 days by coomassie staining; assay type: functional, cell-based
In short: (§1)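 Retrovirally transduced shRNA (GFP control, p53, or two independent 53BP1 hairpins in pRETROSUPER); cells grown in DMEM with 10% fetal calf serum at 37 °C, 5% CO2; left untreated or given 4 µM nutlin-3 for 14 days; cell density shown by Coomassie staining, morphology inspected.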

[4] = test system: MCF7; assay: Antiproliferative activity against human MCF7 cells assessed as appearance of flattened phenotype at 4 uM after 14 days by coomassie staining; assay type: functional, cell-based; in short: as §1
[5] = test system: MCF7; assay: Antiproliferative activity against human MCF7 cells transfected with p53-targeting iRNA-based shRNA assessed as effect on cellular morphology at 4 uM after 14 days by coomassie staining; assay type: functional, cell-based; in short: as §1
[6] = test system: A549; assay: Antiproliferative activity against human A549 cells transfected with 53BP1-targeting iRNA-based shRNA assessed as effect on cellular morphology at 4 uM after 14 days by coomassie staining; assay type: functional, cell-based; in short: as §1
[7] = test system: MCF7; assay: Induction of cell cycle arrest in human MCF7 cells p53-targeting iRNA-based shRNA assessed as accumulation at S phase at 4 uM after 48 hrs by BrdU incorporation assay; assay type: functional
In short: (§2)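 MCF-7 carrying shRNA against GFP (control), p53 or 53BP1, untreated or given 4 µM nutlin-3 for 48 h; 10 µM BrdU pulse 30 min before harvest; ethanol fixation, HCl-Triton permeabilization, borate neutralization; anti-BrdU plus FITC secondary, propidium iodide with RNase; 10,000 cells per sample by flow cytometry; S-phase percentage = BrdU-positive fraction.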

[8] = test system: MCF7; assay: Induction of cell cycle arrest in human MCF7 cells 53BP1-targeting iRNA-based shRNA assessed as accumulation at S phase at 4 uM after 48 hrs by BrdU incorporation assay; assay type: functional; in short: as §2
[9] = test system: MCF7; assay: Induction of p53 expression in human MCF7 cells transfected with 53BP1-targeting iRNA-based shRNA by Western blot analysis; assay type: functional, cell-based
In short: (§3)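 MCF-7 expressing GFP control shRNA or either of two 53BP1 shRNAs; lysates immunoblotted for 53BP1, p53 (DO-1), p21 (C19) and MDM2 (2A10, SMP14) after SDS-PAGE transfer to nitrocellulose.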

[10] = test system: MCF7; assay: Induction of p53 expression in human MCF7 cells by Western blot analysis; assay type: functional, cell-based; in short: as §3
[11] = test system: MCF7; assay: Induction of CDKN1A gene expression in human MCF7 cells transfected with 53BP1-targeting iRNA-based shRNA by Western blot analysis; assay type: functional, cell-based; in short: as §3
[12] = test system: MCF7; assay: Induction of p53 expression in human MCF7 cells assessed as increase in p21CIP1 level after 18 hrs by Western blot method in presence of 2.5 mM caffeine; assay type: functional, cell-based
In short: (§4)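 MCF-7 pretreated 12 h with 2.5 mM caffeine (or not), then exposed to increasing nutlin-3 concentrations for 18 h; lysates run on SDS-PAGE, blotted to nitrocellulose and probed for p53 (DO-1) and p21 (C19).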

[13] = test system: MCF7; assay: Induction of p53 accumulation in human MCF7 cells after 18 hrs by Western blot analysis in presence of 2.5 mM caffeine; assay type: functional, cell-based; in short: as §4
[14] = test system: BJ; assay: Induction of p21CIP1 expression in irradiated human BJ cells at 3 uM by Western blot analysis; assay type: functional, cell-based
In short: (§5)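 Normal BJ fibroblasts, with or without 2 Gy irradiation, treated with increasing nutlin-3 concentrations; SDS-PAGE and nitrocellulose immunoblot for p53 stabilization and p21 induction.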

[15] = test system: MCF7; assay: Induction of apoptosis in human MCF7 cells transfected with p53-targeting iRNA-based shRNA at 4 uM after 14 days by BrdU incorporation assay; assay type: functional, cell-based
[16] = test system: MCF7; assay: Antiproliferative activity against human MCF7 cells transfected with 53BP1-targeting iRNA-based shRNA assessed as effect on cellular morphology at 4 uM after 14 days by coomassie staining; assay type: functional, cell-based; in short: as §1
[17] = test system: MCF7; assay: Induction of apoptosis in human MCF7 cells co-transfected with 53BP1-targeting iRNA-based shRNA at 4 uM after 14 days by BrdU incorporation assay; assay type: functional, cell-based
[18] = test system: BJ; assay: Induction of p21 expression in irradiated human BJ cells at 3 uM by Western blot analysis; assay type: functional, cell-based; in short: as §5
[19] = test system: MCF7; assay: Induction of cell cycle arrest in human MCF7 cells transfected with 53BP1-targeting iRNA-based shRNA at 4 uM after 48 hrs by BrdU incorporation assay

COc1ccc(C2=N[C@@H](c3ccc(Cl)cc3)[C@@H](c3ccc(Cl)cc3)N2C(=O)N2CCNC(=O)C2)c(OC(C)C)c1 [NUTLIN-3]
Activity [1]: Active | Activity [2]: Active | Activity [3]: Active | Activity [4]: Active | Activity [5]: inactive | Activity [6]: inactive | Activity [7]: 29% | Activity [8]: 17% | Activity [9]: Active | Activity [10]: Active | Activity [11]: inactive | Activity [12]: inactive | Activity [13]: Active | Activity [14]: Active | Activity [15]: inactive | Activity [16]: inactive | Activity [17]: inactive | Activity [18]: Active | Activity [19]: Active
